One assay addresses T1, Adenosine receptor A1 (Rattus norvegicus, UniProt P25099).
T1 sequence (P25099 whole entry): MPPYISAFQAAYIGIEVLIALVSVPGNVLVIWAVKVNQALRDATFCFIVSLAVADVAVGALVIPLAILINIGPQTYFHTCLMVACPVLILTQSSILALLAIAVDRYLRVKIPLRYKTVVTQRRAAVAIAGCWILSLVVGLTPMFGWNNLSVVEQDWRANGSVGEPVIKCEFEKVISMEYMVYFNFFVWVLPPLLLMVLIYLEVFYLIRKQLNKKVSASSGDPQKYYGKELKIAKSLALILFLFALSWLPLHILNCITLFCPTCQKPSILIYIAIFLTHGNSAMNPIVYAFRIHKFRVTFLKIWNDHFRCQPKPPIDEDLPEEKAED
In words: Binding affinity against Adenosine A1 receptor in rat brain membrane, using [3H]N6-cyclohexyladenosine as the radioligand. It counts as tissue-based.

Assay [1] concerns the target Adenosine receptors; A1 & A2 (Rattus norvegicus) (UniProt P29276+P25099+P30543). In words: (§1) Selectivity for A2 and A1 receptors was evaluated. The format is protein assay. The essentials:
(§2)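 Rat brain membranes (A1) bound with 1 nM [3H]-N6-cyclohexyladenosine (25 Ci/mmol). Rat striatal membranes (A2) bound with 4 nM [3H]NECA (30 Ci/mmol) in the presence of 50 nM N6-cyclopentyladenosine. Both incubations ran 1 h at 25 °C. Selectivity compares the affinities from the two binding assays.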

The next assay deals with Adenosine A2 receptor (Rattus norvegicus, UniProt P29276+P30543). The experiment in a line: Binding affinity against Adenosine A2 receptor in rat striatal membrane, using [3H]-NECA as the radioligand.
Assay [2] in a line: as §1. The method, boiled down: as §2

With `CCCn1c(=O)c2cc3nc[nH]c3cc2n(CCC)c1=O`, the Ki on Adenosine receptor A1 worked out at 0.123 µM; on Adenosine A2 receptor, 1.32 µM. Besides, in assay [1], the Ratio was 10.7.

On Adenosine receptor A1, `Cn1c(=O)c2cc3[nH]cnc3cc2n(C)c1=O` returned a Ki of 24 µM.

As to `CCCn1c(=O)c2c3nc[nH]c3ccc2n(CCC)c1=O`, the values for the Ki on Adenosine receptor A1 and at Adenosine A2 receptor were 0.296 µM and 0.79 µM, respectively. Moreover, the Ratio in assay [1] is 2.7.

Take `Cn1c(=O)c2ncn(C)c2n(C)c1=O` [ISOCAFFIENE]: the Ki on Adenosine receptor A1 was above 1000 µM.

As to `Cn1c(=O)c2c3nc(-c4ccccc4)[nH]c3ccc2n(C)c1=O`, the Ki at Adenosine receptor A1 was 0.45 µM; on Adenosine A2 receptor, 10.4 µM. The Ratio in assay [2] is 23.

In the case of `Cn1c(=O)c2cc3nc(-c4ccccc4)[nH]c3cc2n(C)c1=O`, the Ki at Adenosine receptor A1 and at Adenosine A2 receptor was above 100 µM each time.

With `CC(C)Cn1c(=O)n(C)c(=O)c2c3nc[nH]c3ccc21`, the Ki came out at 0.86 µM at Adenosine receptor A1 and 1.97 µM on Adenosine A2 receptor. In addition, the Ratio in assay [1] was found to be 2.3.

Regarding `Cn1c(=O)c2c3nc[nH]c3ccc2n(C)c1=O`, the Ki at Adenosine receptor A1 came to 13.4 µM; on Adenosine A2 receptor, 17.9 µM. Also, the Ratio in assay [1] was 1.34.

On to `CC(C)Cn1c(=O)n(C)c(=O)c2cc3[nH]cnc3cc21`, for which the Ki on Adenosine receptor A1 was 0.62 µM; on Adenosine A2 receptor, 2.4 µM. Besides, the Ratio in assay [1] was found to be 3.9.

As for `Cn1c(=O)c2cc3ncn(C)c3cc2n(C)c1=O`, the Ki is 15.2 µM on Adenosine receptor A1 and 58 µM on Adenosine A2 receptor. Also, in assay [1], the Ratio amounted to 3.8.

As for `CCn1c(=O)c2cc3nc(-c4ccccc4)[nH]c3cc2n(CC)c1=O`, the inhibition constant Ki at Adenosine receptor A1 and on Adenosine A2 receptor was above 100 µM in each case.

As for `Cn1c(=O)c2cc3c(cc2n(C)c1=O)ncn3C`, the values for the Ki at Adenosine receptor A1 and at Adenosine A2 receptor were 11.6 µM and 23 µM, respectively. Also, the Ratio in assay [1] was found to be 1.99.

Take `CCCCn1c(=O)c2c3nc[nH]c3ccc2n(CCCC)c1=O`: the results for the Ki at Adenosine receptor A1 and at Adenosine A2 receptor were 0.174 µM and 1.96 µM, respectively. In addition, the Ratio in assay [1] was 11.2.

As for `Cn1c(=O)c2cc3nc[nH]c3cc2n(C)c1=O`, the Ratio in assay [1] stood at 3.6. Further, the Ki on Adenosine A2 receptor stood at 85 µM.

Turning to `CCn1c(=O)c2c3nc(-c4ccccc4)[nH]c3ccc2n(CC)c1=O`, the Ki on Adenosine receptor A1 was above 100 µM; at Adenosine A2 receptor it was 58 µM.

Regarding `Cn1c(=O)c2c3c(ccc2n(C)c1=O)ncn3C`, the Ki at Adenosine receptor A1 amounted to 10.3 µM; on Adenosine A2 receptor it was 12.7 µM. Further, in assay [1], the Ratio stood at 1.23.

At Adenosine A2 receptor, `CC(C)Cn1c(=O)n(C)c(=O)c2nc[nH]c21` [ISOBUTYLMETHYLXANTHINE] gave a Ki of 13.8 µM. Further, the Ratio in assay [2] was 5.6.

`CCCCn1c(=O)c2cc3nc[nH]c3cc2n(CCCC)c1=O`: the Ki at Adenosine receptor A1 stood at 0.179 µM; on Adenosine A2 receptor it was 0.67 µM. Besides, the Ratio in assay [1] came to 3.7.

In general, Ki refers to the dissociation constant of the complex between target and ligand, obtained from inhibition or displacement. A low value points to higher affinity.

The values above are taken from ChEMBL document CHEMBL1124345, “Linear and proximal benzo-separated alkylated xanthines as adenosine-receptor antagonists” (J Med Chem, 1989).
